The structures appear in SMILES notation.

Data set [1] is described as follows: Cytotoxicity against C57BL/6 mouse bone marrow cells assessed as growth inhibition preincubated for 4 days followed by [3H]-thymidine addition measured after 5 hrs by betaplate counting analysis. It counts as cell-based, Bone marrow cell.
Data set [2] has as its target Voltage-gated inwardly rectifying potassium channel KCNH2 (Homo sapiens, UniProt Q12809). Put plainly: Inhibition of human ERG expressed in CHO cells by automated Qpatch clamp assay. It counts as cell-based. On the technique in general: The patch-clamp technique gives a direct electrical read-out from membranes.
For data set [3], the target named is T1, Tyrosine-protein kinase SYK (Homo sapiens, UniProt P43405).
For data set [4], the target named is T1, Tyrosine-protein kinase SYK. Put plainly: Inhibition of Syk in anti-igM stimulated human Ramos B cells assessed as phospho-BLNK level preincubated for 30 mins followed by anti-IgM stimulation measured after 15 mins by flow cytometric analysis. It counts as cell-based. On the technique in general: A flow cytometer gives signals particle by particle.
Data set [5] has the same target. Put plainly: Inhibition of Syk in anti-CD32 stimulated CD14+ human monocytes assessed as phospho-SLP76 level preincubated for 30 mins followed by anti-CD32 stimulation measured after 5 mins by flow cytometric analysis.
Data set [6] in a line: Volume of distribution at steady state in Sprague-Dawley rat at 1 mg/kg, iv and 3 mg/kg, po administered as cassette dosing. Particulars: in vivo, read-out: Vdss. In kind it is ADME, organism-based. The method in brief: (§1)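 Rats were dosed i.v. at 1 mg/kg in NMP/PEG200 (3:7) and p.o. at 3 mg/kg in CMC/water/Tween (0.5:99:0.5). PK parameters were derived from blood concentration–time curves for both routes.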

Data set [7] concerns Rattus norvegicus. Nature of the data set: Dose normalized AUC in Sprague-Dawley rat at 1 mg/kg, iv administered as cassette dosing. It counts as ADME, organism-based. On the set-up: dose 1 mg/kg, route intravenous. Particulars: in vivo. The method in brief: (§2)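 Rat PK: i.v. 1 mg/kg in NMP/PEG200 (3:7); p.o. 3 mg/kg in CMC/water/Tween (0.5:99:0.5). Exposure values dose normalized.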

Data set [8] can be described thus: Mean residence time in Sprague-Dawley rat at 1 mg/kg, iv and 3 mg/kg, po administered as cassette dosing. In kind it is ADME, organism-based. Particulars: in vivo. The method in brief:
as §1

Data set [9] in a line: Clearance in Sprague-Dawley rat at 1 mg/kg, iv and 3 mg/kg, po administered as cassette dosing. In kind it is ADME, organism-based. Particulars: in vivo. The method in brief:
as §2

Data set [10] deals with T2, hERG (KCNH2) (Homo sapiens, UniProt Q12809). Nature of the data set: Inhibition of human ERG at 3 uM by manual patch clamp assay relative to control.
T2 sequence (Q12809 whole entry): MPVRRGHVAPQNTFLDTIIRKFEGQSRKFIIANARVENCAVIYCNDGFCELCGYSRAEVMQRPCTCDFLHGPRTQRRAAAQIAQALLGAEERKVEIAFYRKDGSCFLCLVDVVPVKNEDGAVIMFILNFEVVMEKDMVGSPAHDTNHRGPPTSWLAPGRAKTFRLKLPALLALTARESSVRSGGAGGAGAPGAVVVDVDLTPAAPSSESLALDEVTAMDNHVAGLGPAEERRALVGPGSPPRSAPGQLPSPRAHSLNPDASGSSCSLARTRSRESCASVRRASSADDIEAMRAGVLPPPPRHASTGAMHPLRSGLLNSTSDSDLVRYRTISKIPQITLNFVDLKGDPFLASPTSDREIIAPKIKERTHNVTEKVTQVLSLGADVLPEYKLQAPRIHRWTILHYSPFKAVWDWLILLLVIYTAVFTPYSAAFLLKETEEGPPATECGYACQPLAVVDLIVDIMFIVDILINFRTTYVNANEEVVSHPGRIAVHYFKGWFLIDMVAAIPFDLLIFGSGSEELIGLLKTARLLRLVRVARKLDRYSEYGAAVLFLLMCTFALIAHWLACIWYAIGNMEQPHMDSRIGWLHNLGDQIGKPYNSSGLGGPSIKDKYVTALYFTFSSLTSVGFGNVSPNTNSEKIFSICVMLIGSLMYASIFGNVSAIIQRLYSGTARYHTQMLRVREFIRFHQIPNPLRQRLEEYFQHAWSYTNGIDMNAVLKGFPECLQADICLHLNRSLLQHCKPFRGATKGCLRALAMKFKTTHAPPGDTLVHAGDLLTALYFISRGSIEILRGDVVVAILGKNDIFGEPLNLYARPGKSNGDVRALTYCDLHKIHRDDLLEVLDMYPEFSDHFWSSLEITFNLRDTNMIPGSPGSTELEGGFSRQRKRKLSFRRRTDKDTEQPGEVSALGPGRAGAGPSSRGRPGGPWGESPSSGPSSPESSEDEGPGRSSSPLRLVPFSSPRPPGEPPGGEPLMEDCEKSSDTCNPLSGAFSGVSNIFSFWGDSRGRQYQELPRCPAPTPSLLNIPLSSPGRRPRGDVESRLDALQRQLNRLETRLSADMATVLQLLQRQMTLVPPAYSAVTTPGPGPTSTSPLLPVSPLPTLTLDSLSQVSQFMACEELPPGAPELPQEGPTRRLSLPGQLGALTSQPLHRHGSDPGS
For data set [11], the target named is T2, hERG (KCNH2). Nature of the data set: Inhibition of human ERG at 10 uM by manual patch clamp assay relative to control.
A short description of data set [12]: Oral bioavailability in Sprague-Dawley rat at 3 mg/kg administered as cassette dosing. In kind it is ADME, organism-based. Particulars: in vivo. The method in brief:
as §1

Data set [13] has as its system Rattus norvegicus. Nature of the data set: Dose normalized Cmax in Sprague-Dawley rat at 1 mg/kg, iv and 3 mg/kg, po administered as cassette dosing. It counts as ADME, organism-based. Particulars: in vivo. The method in brief:
as §2

Data set [14] relates to Rattus norvegicus. Put plainly: Dose normalized AUC in Sprague-Dawley rat at 3 mg/kg, po administered as cassette dosing. In kind it is ADME, organism-based. The arrangement: dose 3 mg/kg, route oral. The settings on record: in vivo. The method in brief: as §2
Data set [15] relates to Hepatocyte. Nature of the data set: Metabolic stability in rat hepatocytes assessed as compound remaining. In kind it is ADME, cell-based.
Data set [16] relates to Hepatocyte. Nature of the data set: Metabolic stability in human hepatocytes assessed as compound remaining. It counts as ADME, cell-based.
A short description of data set [17]: Metabolic stability in monkey hepatocytes assessed as compound remaining. In kind it is ADME, cell-based, Macaca mulatta, Hepatocyte. The settings on record: rhesus monkey.
A short description of data set [18]: Metabolic stability in dog hepatocytes assessed as compound remaining. It counts as ADME, cell-based, Canis lupus familiaris, Hepatocyte.
Data set [19] is described as follows: Metabolic stability in monkey liver assessed as formation of 2-(7-(3-((1R,2S)-2-aminocyclohexylamino)-6-carbamoyl-1,2,4-triazin-5-ylamino)-3-oxo-3H-indol-2-ylamino)-3-mercaptopropanoic acid at 10 to 20 uM after 8 to 18 hrs. The settings on record: rhesus monkey. In kind it is ADME, tissue-based, Macaca mulatta. The method in brief:
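Freshly excised monkey liver was cut into 230 μm slices from 8 mm cores. Four slices per vessel were preincubated 1 h at 37 °C in Williams medium E with 10% FBS, glucose, insulin, hydrocortisone, methionine, gentamycin and amphotericin B, under 75% O2/5% CO2/20% N2 with rotation. Compound was added at 10 or 20 μM (from 2 mM DMSO stock) for 8 or 18 h, then quenched with cold acetonitrile.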

Setting [20] is: Mus musculus, C57BL/6, Bone marrow cell.

Chain of Voltage-gated inwardly rectifying potassium channel KCNH2 (Q12809 whole entry): as above

For `NC(=O)c1nnc(N[C@@H]2CCCC[C@@H]2N)nc1Nc1cccc(-n2nccn2)c1`, the IC50 in data set [1] (setting [20]) was determined as 811 nM; in [2] it was 3700 nM.

On to `N[C@H]1CCCC[C@H]1Nc1cc2nc[nH]c(=O)c2c(Nc2cccc(-n3nccn3)c2)n1`, for which, in data set [1] (setting [20]), the IC50 came to 249 nM.

`NC(=O)c1ccc(N[C@@H]2CCCC[C@@H]2N)nc1Nc1cccc(-n2nccn2)c1`: the IC50 in [3] was determined as 19 nM; in data set [1] (setting [20]) it was 2600 nM; in data set [4], 445 nM.

In the case of `NC(=O)c1cnc(N[C@@H]2CCCC[C@@H]2N)nc1Nc1cccc2cc[nH]c12`, the IC50 is 782 nM in [5]; 94 nM in data set [3]; over 10000 nM in data set [1] (setting [20]); over 30000 nM in data set [2]; 170 nM in [4].

Turning to `NC(=O)c1ncc(N[C@@H]2CCCC[C@@H]2N)nc1Nc1cccc2cc[nH]c12`, in [6], the Vd was 12.3 L/kg. The IC50 in data set [5] is 302 nM; in data set [3], 5 nM; in data set [1] (setting [20]), 5270 nM; in data set [2], 8100 nM; in data set [4] it was 30 nM. Further, the values for the AUC/dose in [7] and in data set [14] were 1610 nM·h and 1523 nM·h, respectively. For the same compound, in [8], the MRT came to 7.2 h. Further, the clearance in data set [9] stood at 28 mL/min/kg. In data set [10], this compound yielded an inhibition at 3 µM of 13%. Further, the inhibition at 10 µM in data set [11] turned out to be 50%. Besides, the bioavailability in data set [12] turned out to be 95%. The Cmax/dose in [13] is 108 nM.

For the compound `c1cn2cc(-c3ccc4cn[nH]c4c3)nc(Nc3ccc(N4CCOCC4)cc3)c2n1` [ENTOSPLETINIB], in data set [1] (bone marrow cell), the IC50 is 582 nM.

With `NC(=O)c1cnc(N[C@@H]2CCCC[C@@H]2N)nc1Nc1cccc(-n2nccn2)c1`, the IC50 in [1] (setting [20]) is 5850 nM.

With `NC(=O)c1nnc(N[C@@H]2CCCC[C@@H]2N)nc1Nc1cccc2[nH]ccc12`, the Vd in data set [6] amounted to 10.3 L/kg. For the same compound, the IC50 in data set [5] worked out at 177 nM; in data set [1] (setting [20]) it was 5270 nM; in data set [2], 3700 nM; in [4], 14 nM. Besides, the AUC/dose in [7] was determined as 522 nM·h; in [14] it was 19 nM·h. In [8], this compound came in with an MRT of 2.1 h. In data set [9], this compound yielded a clearance of 83 mL/min/kg. The bioavailability in data set [12] came to 4%. Moreover, the Cmax/dose in data set [13] was found to be 4 nM.

As for `N[C@H]1COCC[C@H]1Nc1cc2cc[nH]c(=O)c2c(Nc2cccc3cc[nH]c23)n1`, the IC50 in data set [1] (setting [20]) is 3520 nM.

For `NC(=O)c1cnc(N[C@@H]2CCCC[C@@H]2NC(=O)OCc2ccccc2)nc1Nc1cccc2cc[nH]c12`, the Stability worked out at 2.6% in data set [15], 2.1% in data set [16], 13% in data set [17] and 8.4% in [18].

For `NC(=O)c1ncc(N[C@@H]2CCCC[C@@H]2N)nc1Nc1cccc(-n2nccn2)c1`, the concentration for half-maximal inhibition (IC50) in data set [5] is 1790 nM; in data set [3] it was 1 nM; in data set [1] (setting [20]), 2110 nM; in data set [2], 10000 nM; in [4] it was 69 nM.

`NC(=O)c1nnc(N[C@@H]2CCCC[C@@H]2N)nc1Nc1cccc2c1N=C(NC(CS)C(=O)O)C2=O` (stereo partly drawn): in data set [19], the Drug metabolism turned out to be 0.9 µg.

For the compound `NC(=O)c1ccc(N[C@@H]2CCCC[C@@H]2N)nc1Nc1cccc2cc[nH]c12`, the IC50 in [3] is 165 nM; in [1] (setting [20]), over 10000 nM; in data set [2] it was over 30000 nM; in data set [4] it was 438 nM.

Broadly, the IC50 is the concentration that inhibits the measured activity by half. For orientation: MRT means a mean duration of stay, worked out from the concentration-time curve. The inhibition is the change of the read-out against control, counted positive when it falls. As usually defined, the bioavailability is dose-corrected exposure relative to a reference, in per cent.

Source of the values: ChEMBL document CHEMBL3414433, “Discovery and profiling of a selective and efficacious Syk inhibitor” (J Med Chem, 2015).
